Bounds are passed on as bounds.

Assay [1] deals with U-937, HeLa, H460, 786-O, and MCF-7. Nature of the assay: 72-hour cytotoxicity across five human cell lines. In kind it is cell-based. As to conditions: MTS and SRB cytotoxicity assays. In short, it runs like this:
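Cells were treated with test compound for 72 h. U-937 cells were read by MTS reduction. HeLa, H460, 786-O and MCF-7 cells were read by sulforhodamine B staining. IC50 values are given in nM as the mean with standard deviation, n ≥ 3.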
(In general: Sulforhodamine B stains cellular protein and so reports cell mass.)

Assay [2] concerns U-937 and HeLa human cancer cell lines. Nature of the assay: Anticancer activity screen, cell line not given. In kind it is cell-based. In outline:
(§1)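 Human cancer cells were exposed continuously to test compound for 72 h. Viability was read by MTS for U-937 cells and by sulforhodamine B staining for HeLa cells. IC50 values are given in nM as the mean of at least three determinations with standard deviation.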

In assay [3] the test system is U-937 (hystiocytic lymphoma). Nature of the assay: 72-hour MTS cytotoxicity assay in U-937 cells. In kind it is cell-based, human. The settings on record: read-out: IC50 (U-937), 72-hour exposure. In outline: as §1
(Formazan colour is commonly taken as a measure of viable cells.)

The subject of assay [4] is HeLa (cervical carcinoma). Nature of the assay: 72-hour SRB cytotoxicity assay in HeLa cells. It is filed as cell-based, human. As to conditions: read-out: IC50 (HeLa), 72-hour exposure. In outline:
as §1

For the next assay, the system named is U-937 cells. Nature of the assay: Annexin V-FITC / propidium iodide apoptosis analysis. The settings on record: 24 hours, U-937, 100-times the 72-hour IC50 values. It is filed as cell-based, human.

For `CN1C(=O)[C@@]23C[C@]4([C@]56C[C@@]78SS[C@@](CO)(C(=O)N7[C@H]5Nc5ccccc56)N(C)C8=O)c5ccccc5N[C@@H]4N2C(=O)[C@]1(CO)SS3` [Compound 4, (+)-chaetocin A], in assay [1], the “IC50 / potency range (in words)” value is on record as “subnanomolar”.

For `CN1C(=O)C(=O)N2C(=C[C@]3(c4c[nH]c5ccccc45)c4ccccc4N[C@H]23)C1=O` [Compound 52, (+)-Gliocladin C], in assay [2] (72-hour exposure, U-937 and HeLa), the “anticancer activity (in words)” value is “complete loss of biological activity”. On to “(+)-12,12'-dideoxyverticillin A [Compound 3]”, for which the 50% inhibitory concentration (IC50) (in general, the point on the concentration scale where inhibition reaches its midpoint) in assay [3] came out at 15.5 nM; in assay [4], 7.2 nM.

With (+)-chaetocin C [Compound 5], in the assay with U-937 cells, the “induction of apoptotic cell death” value was “induce caspase-dependent apoptotic cell death”. In addition, the “IC50 / potency range (in words)” value in assay [1] was “subnanomolar”. Turning to (+)-gliocladin B [Compound 7], the IC50 in assay [2] (anticancer activity, cell line not specified) is > 10000 nM.

For the origin of these results see PMC3728915 (Chemical science (Royal Society of Chemistry : 2010), 2013).
